# SIRT5 block: blocks human SIRT5 desuccinylation of peptide. Purified SirT5, succinyl-peptide AMC, trypsin-coupled fluorescence. inhibition, % at 15 µM. actives 1.1% (n = 330,000). AID 652115; in the data active = inhibition above about 15%; inconclusive = no clear call, values can overlap the other calls
# E-selectin induc: induces E-selectin expression in human endothelial cells; HUVEC E-selectin immunofluorescence imaging; normalized: neutral wells 0, TNF-alpha wells 100; activation, % at 7.58 µM; actives 0.37% (n = 260,000); AID 686992;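 active = mean E-selectin-positive cell signal at least 10% of the positive control, reached in at least 60% of replicates, without over 20% cell loss; inconclusive = no rule given, readout overlaps actives, possibly toxicity-flagged; inactive = the rest, including those meeting only one limit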
# Target sequence (P16581 whole entry, looked up): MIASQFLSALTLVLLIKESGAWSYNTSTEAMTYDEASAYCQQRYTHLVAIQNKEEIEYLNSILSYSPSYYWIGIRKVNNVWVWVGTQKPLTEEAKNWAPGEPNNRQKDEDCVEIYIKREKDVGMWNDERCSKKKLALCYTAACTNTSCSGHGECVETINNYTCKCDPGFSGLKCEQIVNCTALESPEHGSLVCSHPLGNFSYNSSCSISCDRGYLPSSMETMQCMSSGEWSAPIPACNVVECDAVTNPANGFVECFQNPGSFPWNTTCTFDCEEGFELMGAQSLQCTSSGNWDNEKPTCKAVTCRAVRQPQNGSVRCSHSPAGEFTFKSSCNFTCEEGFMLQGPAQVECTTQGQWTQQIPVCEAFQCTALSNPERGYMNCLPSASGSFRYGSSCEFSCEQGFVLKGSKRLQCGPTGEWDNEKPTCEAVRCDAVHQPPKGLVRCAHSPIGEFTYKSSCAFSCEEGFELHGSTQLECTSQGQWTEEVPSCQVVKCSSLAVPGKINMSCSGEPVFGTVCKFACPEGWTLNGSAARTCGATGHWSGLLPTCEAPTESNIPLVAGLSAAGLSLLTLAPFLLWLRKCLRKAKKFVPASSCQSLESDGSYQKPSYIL
#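 material = human umbilical vein endothelial cells (HUVEC), E-selectin induction | quantity = 3,000 cells/well | medium = EGM-2 growth medium on 0.1% gelatin-coated wells | technique = immunofluorescence imaging | read-out basis = % PE-positive cells | control set = TNF-alpha positive control, DMSO neutral control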
# DENV2 CPE: protects cells from dengue virus 2 cytopathic effect. DENV2-infected cells, cytopathic effect rescue, plate reader. CPE inhibition, % at 9.99 µM. actives 1.7% (n = 350,000); in the data active = CPE inhibition above about 20%, passing the limit was not always enough; inconclusive = no clear call, values can overlap the other calls; tested in BHK-21 cells;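 note: 0% = median of neutral control wells and 100% = median of positive control wells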
# The depositor's hits bear a star; ? = inconclusive; / = no result given; ! = not confirmed by another sample. In the library only some 2.9% were active in any assay of this set; here they are far more common.
SMILES,SIRT5 block,E-selectin induc,DENV2 CPE
COc1ccc(C(=O)NNC(=O)C2(C)CC2(Br)Br)cc1 (centres undefined),-7,/,-1
CCC(=O)NC[C@H]1[C@@H](c2ccc(C3=CCCC3)cc2)[C@@H](CO)N1C(=O)CC,-3,0,31*
COc1ccc(C(=O)C2CCN(CC(=O)Nc3cc(C)cc(C)c3)CC2)cc1,-2,1,3
O=C1CN(C(=O)c2c(F)cccc2F)C(c2ccccc2)c2cc(Br)ccc2N1 (centres undefined),-2,3,4
CCCC#Cc1cnc2c(c1)C(=O)N([C@@H](C)CO)C[C@H](C)[C@H](CN(C)S(=O)(=O)c1cccc(OC)c1)O2,3,0,-4
C[C@H](NC(=O)C[C@H]1CC[C@@H]2[C@H](COC[C@@H](O)CN2C(=O)Nc2ccccc2)O1)c1ccccc1,3,0,8
C[C@@H]1CN([C@@H](C)CO)C(=O)Cc2cc(NC(=O)CCC(F)(F)F)ccc2O[C@H]1CN(C)CC1CC1,2,0,2
CCNC(=O)C[C@@H]1CC[C@H]2[C@@H](COC[C@H](O)CN2C(=O)c2cccnc2)O1,17*,0,-1
CCCC(=O)Nc1ccc2c(c1)OC[C@@H](C)N(Cc1ccncc1)C[C@@H](C)[C@@H](OC)CN(C)C2=O,2,0,-7
C/C(=N\NC(N)=S)C1=CCC2C3CC[C@H]4CC(O)CC[C@]4(C)C3CC[C@]12C (some centres undefined),0,3,4
O=C(CSc1nccn(-c2ccc(F)c(Cl)c2)c1=O)NC1CCCC1,-1,0,22*
COc1ccc(S(=O)(=O)N(C)C[C@H]2OCCCC[C@H](C)Oc3ccc(NS(=O)(=O)c4cccs4)cc3C(=O)N([C@H](C)CO)C[C@H]2C)cc1,13,0,63*
Cc1noc(C)c1NC(=O)Nc1cccc2c1O[C@@H](CN(C)Cc1ccc(-c3ccccc3)cc1)[C@H](C)CN([C@H](C)CO)C2=O,1,1,39*
Cc1ccccc1-c1ccccc1[C@H]1[C@@H](C#N)N(C(=O)c2ccccc2)[C@@H]1CO,26*,/,3
CCOc1ccc(NC(=O)CCN2C(=O)c3ccccc3C2=O)cc1,-2,1,12
COc1cccc(-c2ccc3c(c2)[C@H]2[C@H](CCN2S(=O)(=O)c2cn(C)cn2)[C@H](CO)N3)c1,2,0,-4
O=[N+]([O-])c1ccc(N2CCN(S(=O)(=O)c3ccccc3[N+](=O)[O-])CC2)cc1N1CCc2ccccc2C1,-10,/,112*
C[C@H]1CN([C@@H](C)CO)C(=O)Cc2cc(NC(=O)Cc3ccccc3)ccc2O[C@@H]1CN(C)S(C)(=O)=O,10,-13,3
CCOCCCNC(=O)/C(C#N)=C/c1cc(C)c(O)c(C)c1,23*,4,0
C/C(=N\NC(=O)c1cc(C(C)C)[nH]n1)c1ccncc1,-1,2,13
C[C@H](CO)N1C[C@H](C)[C@@H](CN(C)S(C)(=O)=O)Oc2ccc(NS(=O)(=O)c3cccs3)cc2C1=O,0,429*,-6
CCC(=O)Nc1ccc2c(c1)C(=O)N(C)C[C@@H](OC)[C@@H](C)CN(CC1CCCCC1)[C@@H](C)CO2,8,0,-2
C[C@H](CO)N1C[C@H](C)[C@H](CN(C)Cc2ccccc2)OCc2ccccc2-c2c(n(C)c3ccccc23)C1=O,-1,0,?
COc1ccc(C(=O)Nc2ccc(C(=O)OCC(=O)c3cccc4ccccc34)cc2)cc1,-2,0,-1
CCOC(=O)c1cc(C)sc1NC(=O)CSc1nnnn1C,0,12,-2
SMILES,SIRT5 block,E-selectin induc,DENV2 CPE
CCN(CC)C(=O)C1CCN(Cc2ccc(OCc3ccccc3)cc2)CC1,-3,0,28*
CCOC(=O)C1=C(c2ccccc2)N=c2s/c(=C\c3ccc(O)cc3)c(=O)n2C1c1cccs1 (centres undefined),0,/,?
CCN(CC)Cc1c(C(=O)N/N=C/c2ccc(C)o2)nnn1-c1nonc1N,85*,/,-5
O=C(Cn1cc([N+](=O)[O-])cn1)NCC1CCCO1 (centres undefined),/,/,-4
COc1ccc(NC(=O)Nc2ccc3c(c2)CC(=O)N([C@H](C)CO)C[C@@H](C)[C@@H](CN(C)S(=O)(=O)c2ccc(C)cc2)O3)cc1,/,2,/
CCOc1ccc2nc(N3C(=O)C(O)=C(C(=O)c4ccco4)C3c3ccco3)sc2c1 (centres undefined),3,-1,?
CCCC(=O)N1CC2(CN(C(=O)C3CC3)C2)c2c(n(C)c3cc(OC)ccc23)[C@@H]1CO,7,0,0
C[C@H](CO)N1C[C@H](C)[C@@H](CN(C)S(C)(=O)=O)Oc2ccc(NC(=O)C3CCCCC3)cc2C1=O,-1,-12,3
CC(C)c1ccc(/C=N/NC(=O)c2cc(-c3cccc([N+](=O)[O-])c3)n[nH]2)cc1,1,/,34*
Cc1ccc(C2/C(=C(\O)c3ccc4c(c3)OCCO4)C(=O)C(=O)N2Cc2cccnc2)cc1 (centres undefined),-1,/,4
Cc1ccc(S(=O)(=O)N2[C@@H](c3ccc(C(C)(C)C)cc3)C(C(=O)O)=CC[C@H]2c2ccc(Cl)cc2)cc1,16*,-2,13
CNC(=O)C1CC(=O)N(c2ccc(OCC(=O)NCc3ccccc3)cc2)C1 (centres undefined),25*,0,6
O=C(CSc1nc2ccccc2c(=O)n1-c1ccccc1Cl)Nc1cccc(S(=O)(=O)N2CCOCC2)c1,0,/,63*
Cc1ccc(N2CC(C(=O)Nc3ccc(S(=O)(=O)Nc4nccs4)cc3)CC2=O)cc1 (centres undefined),1,0,10
C[C@H]1CN([C@@H](C)CO)C(=O)c2cccc(NS(=O)(=O)c3cccs3)c2O[C@H]1CN(C)Cc1ccncc1,0,-2,3
CC(=O)n1cc([C@@H]2C=C(C(=O)NCc3ccccc3)O[C@H](OCc3ccc(CO)cc3)C2)c2ccccc21,2,3,45*!
C/C=C/c1cnc2c(c1)C(=O)N([C@H](C)CO)C[C@H](C)[C@H](CN(C)C(=O)NC1CCCCC1)O2,5,0,-5
COCC#Cc1cnc2c(c1)C(=O)N([C@H](C)CO)C[C@H](C)[C@@H](CN(C)C(=O)Cc1ccncc1)O2,/,0,9
C[C@H]1CCCCO[C@H](CN(C)C(=O)NC2CCCCC2)[C@@H](C)CN([C@@H](C)CO)C(=O)c2cc(NS(=O)(=O)c3ccc(F)cc3)ccc2O1,9,/,24*
O=C(C[C@H]1C[C@H]2c3cc(NC(=O)Nc4ccccc4F)ccc3O[C@H]2[C@H](CO)O1)NC1CCCC1,-3,0,20*
O=C(N/N=C/c1ccc(F)cc1)c1ccc(-n2cnnn2)cc1,1,0,5

# High-throughput results as filed in PubChem BioAssay.
